# Experimental data of several laboratories.
# Lines come from different studies, so protocols differ.
# Target: Casein kinase I isoform epsilon (CSNK1E, Homo sapiens, UniProt P49674)
Structure (SMILES),assay,conditions,remaining binding
O=C1NC(c2ccccn2)Sc2ccccc21 (stereo not shown),"cell-free assay, competition with immobilised ligand",1 µM,98%
O=C(NCCCN1CCOCC1)c1ccc(Nc2nccc(-c3cc4ccccc4s3)n2)cc1,"binding, competition with immobilised ligand",1 µM,100%
O=c1nc(-c2ccccn2)sc2ccccc12,"binding, competition with immobilised ligand",1 µM,88%
Cc1cnn2ncc(-c3ccnc(N(C)C)n3)c2c1,binding,1 µM,60%
O=C(NCCCN1CCOCC1)c1ccc(Nc2ncc(Cl)c(-c3ccc(Cl)s3)n2)cc1,"binding, competition with immobilised ligand",1 µM,100%
F[C@@H]1CCN(c2nccc(-c3cnn4ncccc34)n2)C1,binding,1 µM,85%
O=C(Nc1c[nH]nc1C(=O)NC1CCNCC1)c1cc(F)cc(F)c1,"binding, competition with immobilised ligand",1 µM,73%
O=C(NCc1ncc(C(F)(F)F)cc1Cl)c1ccc2c(c1)C1(CCS(=O)(=O)CC1)[C@H](C1CC1)N2S(=O)(=O)c1ccc(F)cc1,"cell-free assay, competition with immobilised ligand",1 µM,100%
c1cnn2ncc(-c3ccnc(N4CCC45COC5)n3)c2c1,binding,1 µM,53%
C[C@@H](c1ccc(-n2cnc3c(N)ncnc32)cc1)N1CCc2nn(C)c(Cc3ccccc3)c2C1=O,"binding, competition with immobilised ligand",0.1 µM,83%
COc1cnc(Nc2cccc(S(N)(=O)=O)c2)nc1N1CCN(c2ccccc2)C(=O)C1,"binding, competition with immobilised ligand",1 µM,100%
c1cncc(-c2cccc(Nc3nccc(NC4CCCCC4)n3)c2)c1,"binding, competition with immobilised ligand",10 µM,11%
COc1cnc(Nc2cccc(S(N)(=O)=O)c2)nc1N1CCN(c2ccccc2)CC1,"binding, competition with immobilised ligand",1 µM,100%
CN(CCCC(F)(F)F)c1nccc(-c2cnn3ncccc23)n1,binding,1 µM,100%
C[C@@H]1CN(c2cc(-c3n[nH]c4ccc(OC5(C)CC5)cc34)ncn2)C[C@H](C)O1,"cell-free assay, competition with immobilised ligand",0.1 µM,100%
Cc1cnc(Nc2ccc(C(=O)N3CCC(N4CCCC4)CC3)cc2)nc1-c1cc2ccccc2s1,"binding, competition with immobilised ligand",1 µM,100%
CC(=O)N1CCC(c2ccc(C(=O)NC3=NCCN3)cc2C(F)(F)F)CC1,"cell-free assay, competition with immobilised ligand",1 µM,100%
CCN1CCN(Cc2ccc(C(=O)Nc3ccc(C)c(Oc4ccc5c(c4)CC(=O)N5)c3)cc2C(F)(F)F)CC1,"binding, competition with immobilised ligand",1 µM,100%
C[C@@H]1CCN(c2nccc(-c3cnn4ncccc34)n2)C1,binding,1 µM,86%
Cc1cc(C)c(-n2ccn3nc(-c4cccnc4)cc23)cc1NC(=O)c1cc(C#N)cc(S(F)(F)(F)(F)F)c1,"cell-free assay, competition with immobilised ligand",0.1 µM,98.7%
N[C@@H]1CCN(c2nccc(-c3cnn4ncccc34)n2)C1,binding,1 µM,31%
CNCc1ccccc1-c1csc([C@@H](C)Nc2nc(C)nc3cc(OC)c(OC)cc23)c1,"cell-free assay, competition with immobilised ligand",1 µM,99%
